In ChEMBL document CHEMBL4813962, “Design, synthesis and biological evaluation of sulfamoylphenyl-quinazoline derivatives as potential EGFR/CAIX dual inhibitors” (Eur J Med Chem, 2021):
The source made the active and inactive calls. No cut-off for these calls is given here.

Legend:
NCI-H1975 [1] = test: Cytotoxicity against human NCI-H1975 cells assessed as reduction in cell viability incubated for 72 hrs under hypoxic condition by MTT assay; format: functional, cell-based; details: NCI-H1975, 72 h
How it was run: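 H1975 cells grown in medium with 10% FBS and penicillin/streptomycin under hypoxia (1% O2, 94% N2, 5% CO2) at 37 °C. Compounds dissolved in DMSO and diluted in medium, final DMSO below 0.4%. Incubated 72 h at 37 °C, then MTT (5 mg/mL) for 4 h. Formazan dissolved in DMSO and OD read at 570/630 nm. IC50 from three parallel experiments.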

A-431 = test: cells; format: functional, cell-based; details: Homo sapiens, A-431, 72 h
L02 = test: cells; format: functional, cell-based; details: Homo sapiens, L02, 72 h
NCI-H1975 [2] = test: Antiproliferative activity against human NCI-H1975 cells assessed as reduction in cell viability incubated for 72 hrs by MTT assay; format: functional, cell-based; details: NCI-H1975, 72 h
NCI-H1975 [3] = test: Induction of cell cycle arrest in human NCI-H1975 cells assessed as G2/M phase at 2 uM incubated for 24 hrs by propidium iodide based flow cytometry analysis (reference value: 14.74 %); format: functional
NCI-H1975 [4] = test: Induction of apoptosis in human NCI-H1975 cells assessed as necrotic cells at 2 uM incubated for 24 hrs by annexin V-FITC and propidium iodide based flow cytometry analysis (reference value: 0.455 %); format: functional
NCI-H1975 [5] = test: Induction of cell cycle arrest in human NCI-H1975 cells assessed as S phase at 2 uM incubated for 24 hrs by propidium iodide based flow cytometry analysis (reference value: 24.50 %); format: functional
NCI-H1975 [6] = test: Induction of apoptosis in human NCI-H1975 cells assessed as early apoptotic cells at 2 uM incubated for 24 hrs by annexin V-FITC and propidium iodide based flow cytometry analysis (reference value: 1.34 %); format: functional
NCI-H1975 [7] = test: Induction of apoptosis in human NCI-H1975 cells assessed as viable cells at 2 uM incubated for 24 hrs by annexin V-FITC and propidium iodide based flow cytometry analysis (reference value: 93.2 %); format: functional; details: read-out: Activity
NCI-H1975 [8] = test: Induction of apoptosis in human NCI-H1975 cells assessed as late apoptotic cells at 2 uM incubated for 24 hrs by annexin V-FITC and propidium iodide based flow cytometry analysis (reference value: 4.98 %); format: functional
NCI-H1975 [9] = test: Induction of cell cycle arrest in human NCI-H1975 cells assessed as G1 phase at 2 uM incubated for 24 hrs by propidium iodide based flow cytometry analysis (reference value: 60.76 %); format: functional
[10] = target: T1, Epidermal growth factor receptor (Homo sapiens, UniProt P00533)
[11] = target: Epidermal growth factor receptor (Homo sapiens, UniProt P00533, T790M)
A549 [12] = test: cells; format: functional, cell-based; details: Homo sapiens, A549, 72 h
Carbonic anhydrase 2 = Carbonic anhydrase 2 (Homo sapiens, UniProt P00918); test: Inhibition of human carbonic anhydrase 2 using p-nitrophenyl acetate as substrate by UV-VIS spectrophotometric analysis
Carbonic anhydrase 9 [13] = target: T2, Carbonic anhydrase 9 (Homo sapiens, UniProt Q16790)
NCI-H1975 [14] = test: Downregulation of carbonic anhydrase in human NCI-H1975 cells at 2 uM incubated for 24 hrs in hypoxic condition by Western blot analysis; format: functional, cell-based
How it was run: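 H1975 cells treated 24 h under hypoxia (1% O2, 94% N2, 5% CO2, 37 °C), with untreated cells as negative control. Lysed on ice for 30 min, spun at 20 000 g (4 °C, 10 min), protein measured by BCA. Equal protein run on 12% SDS-PAGE and moved to PVDF. Blocked in 5% milk/TBST, anti-CAIX overnight at 4 °C, peroxidase secondary 2 h, chemiluminescent detection.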

NCI-H1975 [15] = test: Antimigratory activity in human NCI-H1975 cells assessed as reduction in cell migration incubated for 24 hrs by wound healing assay; format: functional, cell-based; details: dose 0.5-1 µM
How it was run: (§1)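 H1975 monolayer scratched with pipette tip, washed twice with PBS, then kept in serum-free medium with test compound at 0.5 or 1.0 µM; untreated control got medium only. Wound photographed by inverted microscope after 24 h and wound area traced. Migration rate = (0 h wound area − […] wound area)/0 h wound area.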

NCI-H1975 [16] = test: Induction of apoptosis in human NCI-H1975 cells assessed as necrotic cells at 5 uM incubated for 24 hrs by annexin V-FITC and propidium iodide based flow cytometry analysis (reference value: 0.455 %); format: functional
NCI-H1975 [17] = test: Induction of cell cycle arrest in human NCI-H1975 cells incubated for 24 hrs by propidium iodide based flow cytometry analysis; format: functional; details: dose 2-5 µM
[18] = target: T1, Epidermal growth factor receptor; test: Inhibition of EGFR in human NCI-H1975 cells assessed as reduction in AKT phosphorylation incubated for 24 hrs by Western blot analysis; format: cell-based; details: dose 2-5 µM
How it was run: (§2)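 H1975 cells exposed to 2 or 5 µM compound for 24 h under normoxia. Lysates made on ice, protein measured by BCA, equal amounts separated on 12% SDS-PAGE and moved to PVDF. Blots blocked in 5% milk/TBST, incubated overnight at 4 °C with antibodies to EGFR/p-EGFR, AKT/p-AKT and ERK/p-ERK, and developed by chemiluminescence.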

NCI-H1975 [19] = test: Induction of apoptosis in human NCI-H1975 cells assessed as early apoptotic cells at 5 uM incubated for 24 hrs by annexin V-FITC and propidium iodide based flow cytometry analysis (reference value: 1.34 %); format: functional
NCI-H1975 [20] = test: Induction of cell cycle arrest in human NCI-H1975 cells assessed as S phase at 5 uM incubated for 24 hrs by propidium iodide based flow cytometry analysis (reference value: 24.50 %); format: functional
A549 [21] = test: Cytotoxicity against human A549 cells assessed as reduction in cell viability incubated for 72 hrs under hypoxic condition by MTT assay; format: functional, cell-based; details: A549, 72 h
How it was run: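 A549 cells given compound for 72 h at 37 °C in hypoxia (1% O2, 94% N2, 5% CO2). Compounds taken up in DMSO and diluted in medium, final DMSO below 0.4%. MTT then added for 4 h, formazan dissolved in DMSO, absorbance read at 570/630 nm. IC50 from three parallel experiments.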

NCI-H1975 [22] = test: Induction of cell cycle arrest in human NCI-H1975 cells assessed as G2/M phase at 5 uM incubated for 24 hrs by propidium iodide based flow cytometry analysis (reference value: 14.74 %); format: functional
NCI-H1975 [23] = test: Induction of apoptosis in human NCI-H1975 cells assessed as late apoptotic cells at 5 uM incubated for 24 hrs by annexin V-FITC and propidium iodide based flow cytometry analysis (reference value: 4.98 %); format: functional
NCI-H1975 [24] = test: Induction of cell cycle arrest in human NCI-H1975 cells assessed as G1 phase at 5 uM incubated for 24 hrs by propidium iodide based flow cytometry analysis (reference value: 60.76 %); format: functional
Carbonic anhydrase 9 [25] = target: T2, Carbonic anhydrase 9; test: Downregulation of carbonic anhydrase 9 in human NCI-H1975 cells assessed as reduction in HIF-1alpha incubated for 24 hrs in hypoxic condition by Western blot analysis; format: cell-based
How it was run: (§3)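 Lysates cleared at 20 000 g, protein quantified by BCA, equal amounts run on 12% SDS-PAGE and blotted to PVDF. Probed overnight at 4 °C for CAIX and HIF-1α, chemiluminescent detection.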

[26] = target: T1, Epidermal growth factor receptor; test: Inhibition of EGFR in human NCI-H1975 cells assessed as reduction in ERK phosphorylation incubated for 24 hrs by Western blot analysis; format: cell-based; details: dose 2-5 µM; how it was run: as §2
NCI-H1975 [27] = test: Antimigratory activity in human NCI-H1975 cells assessed as cell migration at 1 uM incubated for 24 hrs by wound healing assay (reference value: 51.2 %); format: functional; how it was run: as §1
NCI-H1975 [28] = test: Induction of apoptosis in human NCI-H1975 cells incubated for 24 hrs by annexin V-FITC and propidium iodide based flow cytometry analysis; format: functional, cell-based; details: dose 2-5 µM
NCI-H1975 [29] = test: Induction of apoptosis in human NCI-H1975 cells assessed as viable cells at 5 uM incubated for 24 hrs by annexin V-FITC and propidium iodide based flow cytometry analysis (reference value: 93.2 %); format: functional; details: read-out: Activity
[30] = target: T1, Epidermal growth factor receptor; test: Inhibition of EGFR in human NCI-H1975 cells assessed as reduction in EGFR phosphorylation incubated for 24 hrs by Western blot analysis; format: cell-based; details: dose 2-5 µM; how it was run: as §2
NCI-H1975 [31] = test: Downregulation of carbonic anhydrase 9 in human NCI-H1975 cells incubated for 24 hrs in hypoxic condition by Western blot analysis; format: functional, cell-based; how it was run: as §3

T1 sequence (P00533 whole entry): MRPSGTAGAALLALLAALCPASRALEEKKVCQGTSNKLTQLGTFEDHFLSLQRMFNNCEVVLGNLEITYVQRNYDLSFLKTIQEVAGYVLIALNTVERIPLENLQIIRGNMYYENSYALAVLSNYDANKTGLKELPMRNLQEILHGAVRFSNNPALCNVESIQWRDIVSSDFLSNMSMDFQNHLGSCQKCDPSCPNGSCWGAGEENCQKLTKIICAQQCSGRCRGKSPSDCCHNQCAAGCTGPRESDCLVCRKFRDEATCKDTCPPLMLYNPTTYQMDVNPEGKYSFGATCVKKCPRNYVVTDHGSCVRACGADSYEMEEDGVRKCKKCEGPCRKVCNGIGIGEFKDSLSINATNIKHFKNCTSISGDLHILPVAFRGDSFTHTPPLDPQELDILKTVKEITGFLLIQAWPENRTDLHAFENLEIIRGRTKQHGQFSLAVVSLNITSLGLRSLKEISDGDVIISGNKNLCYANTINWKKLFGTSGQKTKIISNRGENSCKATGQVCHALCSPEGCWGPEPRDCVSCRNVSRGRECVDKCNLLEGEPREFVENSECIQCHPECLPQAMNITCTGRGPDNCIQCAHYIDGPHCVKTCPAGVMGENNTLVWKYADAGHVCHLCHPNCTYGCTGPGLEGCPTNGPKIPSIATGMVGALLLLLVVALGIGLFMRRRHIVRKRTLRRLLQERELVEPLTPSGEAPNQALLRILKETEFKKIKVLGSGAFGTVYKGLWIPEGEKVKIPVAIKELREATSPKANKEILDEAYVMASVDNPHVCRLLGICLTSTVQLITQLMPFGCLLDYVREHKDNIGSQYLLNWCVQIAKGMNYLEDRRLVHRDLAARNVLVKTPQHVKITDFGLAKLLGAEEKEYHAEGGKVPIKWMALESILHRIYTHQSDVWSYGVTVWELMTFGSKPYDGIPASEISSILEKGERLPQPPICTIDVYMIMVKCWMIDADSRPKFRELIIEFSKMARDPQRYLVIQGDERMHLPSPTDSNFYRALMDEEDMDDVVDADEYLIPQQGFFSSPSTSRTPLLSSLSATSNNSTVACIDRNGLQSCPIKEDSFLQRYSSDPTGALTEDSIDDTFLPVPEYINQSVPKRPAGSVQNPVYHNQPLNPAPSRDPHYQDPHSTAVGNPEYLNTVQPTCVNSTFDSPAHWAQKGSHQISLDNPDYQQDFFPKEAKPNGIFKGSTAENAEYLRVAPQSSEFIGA
Sequence of Epidermal growth factor receptor (Homo sapiens, UniProt P00533, T790M) (P00533 25-1210 T790M limits assumed): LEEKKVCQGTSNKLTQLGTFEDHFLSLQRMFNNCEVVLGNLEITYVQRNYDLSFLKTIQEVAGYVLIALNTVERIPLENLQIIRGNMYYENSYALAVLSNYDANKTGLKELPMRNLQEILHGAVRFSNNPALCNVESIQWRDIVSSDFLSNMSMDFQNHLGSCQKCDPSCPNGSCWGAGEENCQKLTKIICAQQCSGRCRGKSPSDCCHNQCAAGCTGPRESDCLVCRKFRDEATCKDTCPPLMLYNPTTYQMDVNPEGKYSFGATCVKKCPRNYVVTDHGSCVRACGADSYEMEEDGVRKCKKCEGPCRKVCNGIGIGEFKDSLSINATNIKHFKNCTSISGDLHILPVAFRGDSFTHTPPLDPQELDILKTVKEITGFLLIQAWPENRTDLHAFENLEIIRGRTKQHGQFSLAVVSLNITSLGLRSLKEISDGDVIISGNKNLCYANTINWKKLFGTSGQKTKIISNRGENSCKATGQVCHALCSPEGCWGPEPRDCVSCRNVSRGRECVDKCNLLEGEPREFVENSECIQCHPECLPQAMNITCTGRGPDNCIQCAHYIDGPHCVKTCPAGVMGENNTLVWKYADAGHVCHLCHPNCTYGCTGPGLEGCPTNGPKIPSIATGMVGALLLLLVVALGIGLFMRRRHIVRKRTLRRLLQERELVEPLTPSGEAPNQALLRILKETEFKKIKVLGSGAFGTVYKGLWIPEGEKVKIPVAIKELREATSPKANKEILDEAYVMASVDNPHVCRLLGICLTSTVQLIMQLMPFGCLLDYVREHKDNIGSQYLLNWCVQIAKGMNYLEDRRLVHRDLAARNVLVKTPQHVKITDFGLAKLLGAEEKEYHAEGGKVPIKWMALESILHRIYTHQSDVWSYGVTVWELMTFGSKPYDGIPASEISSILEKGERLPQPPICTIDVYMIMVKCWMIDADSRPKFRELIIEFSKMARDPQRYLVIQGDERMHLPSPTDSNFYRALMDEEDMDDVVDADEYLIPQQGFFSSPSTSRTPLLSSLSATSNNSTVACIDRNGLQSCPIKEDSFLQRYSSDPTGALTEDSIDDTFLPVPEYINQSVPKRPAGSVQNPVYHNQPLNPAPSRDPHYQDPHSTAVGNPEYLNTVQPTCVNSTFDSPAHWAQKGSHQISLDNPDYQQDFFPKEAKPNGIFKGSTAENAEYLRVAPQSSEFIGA

C=CC(=O)Nc1cc(Nc2nccc(-c3cn(C)c4ccccc34)n2)c(OC)cc1N(C)CCN(C)C [OSIMERTINIB]
IC50 (NCI-H1975 [1]): […] | IC50 (A-431): […] | IC50 (L02): > 40 µM | IC50 (NCI-H1975 [2]): […]

COc1cc2ncnc(Nc3ccc(F)c(Cl)c3)c2cc1OCCCN1CCOCC1 [GEFITINIB]
Activity (NCI-H1975 [3]): 33.72% | Activity (NCI-H1975 [4]): 0.61% | Activity (NCI-H1975 [5]): 18.76% | Activity (NCI-H1975 [6]): 7.78% | viability at 2 µM (NCI-H1975 [7]): 86.2% | Activity (NCI-H1975 [8]): 5.44% | Activity (NCI-H1975 [9]): 47.52%

C#Cc1cccc(Nc2ncnc3cc(OC)c(OCCCCC(=O)Nc4ccc(S(N)(=O)=O)cc4)cc23)c1
IC50 [10]: 49.2 nM | IC50 [11]: 48.5 nM | IC50 (A549 [12]): 7.72 µM | IC50 (A-431): 17.7 µM | IC50 (NCI-H1975 [2]): 18.8 µM

NS(=O)(=O)c1ccc(NC(=S)Nc2ccc3ncnc(Nc4cccc(C(F)(F)F)c4)c3c2)cc1
IC50 (Carbonic anhydrase 2): 526 nM | IC50 [10]: 51.2 nM | IC50 [11]: 135 nM | IC50 (A549 [12]): 10.1 µM | IC50 (A-431): 21.7 µM | IC50 (Carbonic anhydrase 9 [13]): 578 nM | IC50 (NCI-H1975 [2]): 7.59 µM

COc1cc2ncnc(Nc3ccc(Cl)c(C(F)(F)F)c3)c2cc1OCCCCC(=O)Nc1ccc(S(N)(=O)=O)cc1
IC50 (Carbonic anhydrase 2): 356 nM | IC50 [10]: 13.7 nM | IC50 [11]: 37.5 nM | IC50 (A549 [12]): 9.27 µM | IC50 (A-431): 3.91 µM | IC50 (Carbonic anhydrase 9 [13]): 224 nM | IC50 (NCI-H1975 [2]): 3.22 µM

CC(=O)Nc1nnc(S(N)(=O)=O)s1
Activity (NCI-H1975 [14]): Active

NS(=O)(=O)c1ccc(CCNC(=S)Nc2ccc3ncnc(Nc4cccc(C(F)(F)F)c4)c3c2)cc1
IC50 (Carbonic anhydrase 2): 241 nM | IC50 [10]: 42.6 nM | IC50 [11]: 93.4 nM | IC50 (A549 [12]): 9.05 µM | IC50 (A-431): 16.8 µM | IC50 (Carbonic anhydrase 9 [13]): 313 nM | IC50 (NCI-H1975 [2]): 4.25 µM

COc1cc2ncnc(Nc3ccc(F)c(Cl)c3)c2cc1OCCCCC(=O)Nc1ccc(S(N)(=O)=O)cc1
IC50 [10]: 18.3 nM | IC50 [11]: 61.9 nM | IC50 (A549 [12]): 15.5 µM | IC50 (A-431): 5.02 µM | IC50 (NCI-H1975 [2]): 35.6 µM

COc1cc2ncnc(Nc3cccc(C(F)(F)F)c3)c2cc1OCCCCC(=O)Nc1ccc(S(N)(=O)=O)cc1
Activity (NCI-H1975 [3]): 47.44% | IC50 (Carbonic anhydrase 2): 278 nM | Activity (NCI-H1975 [4]): 2.19% | Activity (NCI-H1975 [15]): Dose-Dependent Effect | IC50 [10]: 27 nM | Activity (NCI-H1975 [16]): 3.4% | Activity (NCI-H1975 [17]): Dose-Dependent Effect | Activity (NCI-H1975 [5]): 15.58% | inhibition [18]: Dose-Dependent Effect | Activity (NCI-H1975 [19]): 26.6% | IC50 [11]: 9.2 nM | Activity (NCI-H1975 [6]): 21.6% | Activity (NCI-H1975 [20]): 17.21% | IC50 (A549 [21]): 2210 nM | viability at 2 µM (NCI-H1975 [7]): 68.4% | Activity (NCI-H1975 [8]): 7.8% | Activity (NCI-H1975 [22]): 54.85% | Activity (NCI-H1975 [23]): 14.1% | IC50 (NCI-H1975 [1]): 1050 nM | Activity (NCI-H1975 [24]): 27.94% | Activity (Carbonic anhydrase 9 [25]): Dose-Dependent Effect | Activity (NCI-H1975 [9]): 36.98% | inhibition [26]: Dose-Dependent Effect | Activity (NCI-H1975 [27]): 17.9% | IC50 (A549 [12]): 6.54 µM | Activity (NCI-H1975 [28]): Dose-Dependent Effect | viability at 5 µM (NCI-H1975 [29]): 56% | IC50 (A-431): 4.04 µM | IC50 (Carbonic anhydrase 9 [13]): 115 nM | IC50 (L02): > 40 µM | inhibition [30]: Dose-Dependent Effect | Activity (NCI-H1975 [31]): Dose-Dependent Effect | IC50 (NCI-H1975 [2]): 1.94 µM
